# Test results from PMC5237703 (Acta Pharmaceutica Sinica. B, 2016).
# Like-named read-outs stand apart in the source and are kept apart here.
# What was measured:
# [1] = tested on: MCF-7 (breast cancer); experiment: MTT cytotoxicity assay, MCF-7; type: cell-based, human; details: read-out: IC50 Breast MCF-7
# Summary of the method: (§1)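 Media: EMEM for MCF-7, McCoy's 5a for SaOS-2, RPMI-1640 for K562, each with NaHCO3, sodium pyruvate, 10% fetal calf serum and 1% penicillin/streptomycin. Culture at 37 °C, humidified 5% CO2. Seeded 5×10^3 cells/well and exposed to graded test compound for 72 h. MTT for 4 h, DMSO solubilisation, A570. IC50 from percent survival; mean ± SD, 2–3 experiments in triplicate.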
# [2] = tested on: breast carcinoma cell line MDA-MB-231; experiment: MTT cytotoxicity assay, MDA-MB-231; type: cell-based; details: read-out: IC50 Breast MDAMB-231
# Summary of the method: (§2)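 Cells grown as adherent monolayers in DMEM with 10% FBS at 37 °C under humidified 5% CO2. Cells were trypsin-harvested and seeded at 5×10^3 per well, then graded concentrations of test compound were added for 72 h. MTT (4 mg/mL solution) was added for 4 h, formazan dissolved in DMSO and A570 read. IC50 derived from percent survival; mean ± SD, 2–3 experiments in triplicate.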
# [3] = tested on: breast carcinoma cell line MDA-MB-468; experiment: MTT cytotoxicity assay, MDA-MB-468; type: cell-based; details: read-out: IC50 Breast MDAMB-468
# Summary of the method: as §2
# [4] = tested on: prostatic cancer cell line DU-145; experiment: MTT cytotoxicity assay, DU-145; type: cell-based; details: read-out: IC50 Prostate DU-145
# Summary of the method: as §2
# [5] = tested on: pancreatic cancer cell line PANC-1; experiment: MTT cytotoxicity assay, PANC-1; type: cell-based; details: read-out: IC50 Pancreas PANC-1
# Summary of the method: as §2
# [6] = tested on: K562 (myelogenous leukemia); experiment: MTT cytotoxicity assay, K562; type: cell-based, human; details: read-out: IC50 Blood K562
# Summary of the method: as §1
# [7] = tested on: SaOS-2 (osteosarcoma); experiment: MTT cytotoxicity assay, SaOS-2; type: cell-based, human; details: read-out: IC50 Bone SaoS2
# Summary of the method: as §1
# [8] = tested on: colon carcinoma cell line HCT-15; experiment: MTT cytotoxicity assay, HCT-15; type: cell-based; details: read-out: IC50 Colon HCT15
# Summary of the method: as §2
# [9] = tested on: Lung cancer cell line A549; experiment: MTT cytotoxicity assay, A549; type: cell-based
# [10] = tested on: human embryonic kidney cells HEK293; experiment: MTT cytotoxicity assay, HEK293; type: cell-based; details: read-out: IC50 Normal HEK293
# Summary of the method: as §2
# [11] = tested on: mouse fibroblast KB-31; experiment: MTT cytotoxicity assay, KB-31; type: cell-based; details: KB 3-1, 72 h, read-out: IC50 Mouse fibroblast KB-31
# Summary of the method: as §2
# [12] = biological target: T1, COX-1 (Ovis aries, UniProt P05979); experiment: COX-1 inhibition, chromogenic TMPD oxidation assay; type: biochemical, Ram
# T1 sequence (P05979 25-600): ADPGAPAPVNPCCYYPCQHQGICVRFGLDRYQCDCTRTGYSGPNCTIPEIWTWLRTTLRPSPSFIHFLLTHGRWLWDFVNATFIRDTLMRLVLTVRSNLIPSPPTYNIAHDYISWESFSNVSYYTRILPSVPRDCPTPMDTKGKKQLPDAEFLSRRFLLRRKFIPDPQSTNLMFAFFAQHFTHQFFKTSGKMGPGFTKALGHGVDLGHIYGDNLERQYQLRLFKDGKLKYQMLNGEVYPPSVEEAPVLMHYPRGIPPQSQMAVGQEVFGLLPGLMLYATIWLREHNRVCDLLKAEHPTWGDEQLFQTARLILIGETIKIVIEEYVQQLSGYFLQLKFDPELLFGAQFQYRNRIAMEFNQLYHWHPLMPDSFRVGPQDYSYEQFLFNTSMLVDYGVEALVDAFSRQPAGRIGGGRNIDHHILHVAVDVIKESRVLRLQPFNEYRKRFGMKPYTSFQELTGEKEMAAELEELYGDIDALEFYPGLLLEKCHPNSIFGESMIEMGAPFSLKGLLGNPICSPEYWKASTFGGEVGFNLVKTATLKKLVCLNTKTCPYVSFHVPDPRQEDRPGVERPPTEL
# [13] = biological target: T2, Recombinant human COX-2 (Homo sapiens, UniProt P35354); experiment: biochemical; type: biochemical; details: for IC50: TMPD oxidation at 603 nm; for Selectivity ratio COX-2/COX-1: ratio of IC50 COX-2 to IC50 COX-1
# T2 sequence (P35354 18-604): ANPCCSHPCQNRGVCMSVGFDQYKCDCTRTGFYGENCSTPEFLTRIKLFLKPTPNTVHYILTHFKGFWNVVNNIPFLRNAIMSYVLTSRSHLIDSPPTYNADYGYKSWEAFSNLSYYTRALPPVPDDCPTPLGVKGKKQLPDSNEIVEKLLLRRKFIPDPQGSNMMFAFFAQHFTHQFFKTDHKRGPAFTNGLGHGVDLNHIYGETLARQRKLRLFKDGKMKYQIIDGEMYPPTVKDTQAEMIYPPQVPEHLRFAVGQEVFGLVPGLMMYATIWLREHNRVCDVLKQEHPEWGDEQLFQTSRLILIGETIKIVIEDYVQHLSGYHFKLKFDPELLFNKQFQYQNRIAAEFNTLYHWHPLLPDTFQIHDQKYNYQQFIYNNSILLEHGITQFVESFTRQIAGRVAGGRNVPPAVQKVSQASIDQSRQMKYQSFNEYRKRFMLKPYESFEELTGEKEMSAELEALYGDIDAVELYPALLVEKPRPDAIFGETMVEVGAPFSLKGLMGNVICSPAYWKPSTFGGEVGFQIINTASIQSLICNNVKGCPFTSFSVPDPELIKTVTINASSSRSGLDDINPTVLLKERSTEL
# [14] = Homo sapiens, A549, read-out: IC50 Lung A549
# [15] = IC50 COX-2, recombinant human COX-2
# [16] = MTT, 72 h incubation, non-cancerous cell line
# [17] = read-out: IC50 COX-1, COX-1 from Ram seminal vesicles, TMPD oxidation at 603 nm
# [18] = read-out: IC50 COX-2, recombinant human COX-2
Compound,IC50 [12],"IC50 [13, 15]",Selectivity ratio COX-2/COX-1 [13],"IC50 ([1]; Homo sapiens, MCF7, 72 h)","IC50 ([2]; Homo sapiens, MDA-MB-231, 72 h)","IC50 ([3]; Homo sapiens, MDA-MB-468, 72 h)","IC50 ([4]; Homo sapiens, DU-145, 72 h)","IC50 ([5]; Homo sapiens, PANC-1, 72 h)","IC50 ([6]; Homo sapiens, K562, 72 h)","IC50 ([7]; Homo sapiens, SAOS-2, 72 h)","IC50 ([8]; Homo sapiens, HCT-15, 72 h)","IC50 [9, 14]","IC50 ([10]; Homo sapiens, HEK293, 72 h)",IC50 [11],"IC50 ([1]; MTT, 72 h incubation)","IC50 ([2]; MTT, 72 h incubation)","IC50 ([3]; MTT, 72 h incubation)","IC50 ([4]; MTT, 72 h incubation)","IC50 ([5]; MTT, 72 h incubation)","IC50 ([6]; MTT, 72 h incubation)",also measured
"5-(3-(3,4-Dimethoxyphenyl)-3H-imidazo[4,5-b]pyridin-2-yl)-2-methoxyphenol [Compound 3h]",–,–,0.83,–,–,–,–,–,–,–,–,–,–,–,53 µM,> 100 µM,> 100 µM,> 100 µM,57.7 µM,54.5 µM,"IC50 ([7]; MTT, 72 h incubation): 59 µM; IC50 ([8]; MTT, 72 h incubation): 66.9 µM; IC50 ([9]; read-out: IC50 Lung A549, MTT): > 100 µM; IC50 [10, 16]: 80 µM; IC50 [12, 17]: 18.5 µM; IC50 [13, 18]: 15.4 ± 3.1 µM"
"5-(3-(4-Fluorophenyl)-3H-imidazo[4,5-b]pyridin-2-yl)-2-methoxyphenol [Compound 3e]",–,–,16.58,–,–,–,–,–,–,–,–,–,–,–,60 µM,> 100 µM,78.8 µM,> 100 µM,> 100 µM,53 µM,"IC50 ([7]; MTT, 72 h incubation): 62.5 µM; IC50 ([8]; MTT, 72 h incubation): > 100 µM; IC50 ([9]; read-out: IC50 Lung A549, MTT): > 100 µM; IC50 [10, 16]: > 100 µM; IC50 [12, 17]: 16.8 ± 0.1 µM; IC50 [13, 18]: 279 ± 7.2 µM"
"4-(3-(4-Fluorophenyl)-3H-imidazo[4,5-b]pyridin-2-yl)-2-methoxyphenol [Compound 3d]",–,–,0.60,–,–,–,–,–,–,–,–,–,–,–,72 µM,> 100 µM,> 100 µM,> 100 µM,> 100 µM,57 µM,"IC50 ([7]; MTT, 72 h incubation): 71.5 µM; IC50 ([8]; MTT, 72 h incubation): > 100 µM; IC50 ([9]; read-out: IC50 Lung A549, MTT): > 100 µM; IC50 [10, 16]: > 100 µM; IC50 [12, 17]: 42.7 ± 2.5 µM; IC50 [13, 18]: 25.6 ± 1 µM"

# Continued, in another order:
IC50 [12],"IC50 [13, 15]",Selectivity ratio COX-2/COX-1 [13],Compound,"IC50 ([1]; Homo sapiens, MCF7, 72 h)","IC50 ([2]; Homo sapiens, MDA-MB-231, 72 h)","IC50 ([3]; Homo sapiens, MDA-MB-468, 72 h)","IC50 ([4]; Homo sapiens, DU-145, 72 h)","IC50 ([5]; Homo sapiens, PANC-1, 72 h)","IC50 ([6]; Homo sapiens, K562, 72 h)","IC50 ([7]; Homo sapiens, SAOS-2, 72 h)","IC50 ([8]; Homo sapiens, HCT-15, 72 h)","IC50 [9, 14]","IC50 ([10]; Homo sapiens, HEK293, 72 h)",IC50 [11],"IC50 ([1]; MTT, 72 h incubation)","IC50 ([2]; MTT, 72 h incubation)","IC50 ([3]; MTT, 72 h incubation)","IC50 ([4]; MTT, 72 h incubation)","IC50 ([5]; MTT, 72 h incubation)","IC50 ([6]; MTT, 72 h incubation)",also measured
19.1 ± 0.3 µM,22.4 ± 2.5 µM,1.17,"COc1cc(-c2nc3cccnc3n2-c2ccc(Cl)cc2)cc(OC)c1OC [Compound 3g, 3-(4-Chlorophenyl)-2-(3,4,5-trimethoxyphenyl)-3H-imidazo[4,5-b]pyridine]",56 µM,> 100 µM,69.3 µM,> 100 µM,83.5 µM,47 µM,55 µM,> 100 µM,> 100 µM,> 100 µM,64.4 µM,–,–,–,–,–,–,–
15 ± 0.13 µM,–,–,"COc1cccc(-c2nc3cccnc3n2-c2ccc(F)cc2)c1 [Compound 3b, 3-(4-Fluorophenyl)-2-(3-methoxyphenyl)-3H-imidazo[4,5-b]pyridine]",69 µM,> 100 µM,66.5 µM,> 100 µM,> 100 µM,46 µM,67 µM,> 100 µM,> 100 µM,> 100 µM,75 µM,–,–,–,–,–,–,–
36 ± 1.4 µM,15.1 ± 0.9 µM,0.42,"Fc1ccc(-n2c(-c3cccc(C(F)(F)F)c3)nc3cccnc32)cc1 [Compound 3c, 3-(4-Fluorophenyl)-2-(3-(trifluoromethyl)phenyl)-3H-imidazo[4,5-b]pyridine]",44 µM,> 100 µM,> 100 µM,> 100 µM,> 100 µM,42 µM,52.5 µM,> 100 µM,> 100 µM,> 100 µM,> 100 µM,–,–,–,–,–,–,–
10 ± 0.01 µM,35.9 ± 2 µM,3.59,"Oc1cccc(-c2nc3cccnc3n2-c2ccc(F)cc2)c1 [Compound 3a, 3-(3-(4-Fluorophenyl)-3H-imidazo[4,5-b]pyridin-2-yl)phenol]",61.5 µM,> 100 µM,> 100 µM,> 100 µM,> 100 µM,49 µM,64 µM,> 100 µM,> 100 µM,> 100 µM,> 100 µM,–,–,–,–,–,–,–
21.8 ± 1.1 µM,9.2 ± 0.02 µM,0.42,"FC(F)(F)c1cccc(-c2nc3cccnc3n2-c2ccc(Cl)cc2)c1 [Compound 3f, 3-(4-Chlorophenyl)-2-(3-(trifluoromethyl)phenyl)-3H-imidazo[4,5-b]pyridine]",49.9 µM,> 100 µM,> 100 µM,> 100 µM,> 100 µM,43 µM,53.5 µM,> 100 µM,> 100 µM,> 100 µM,> 100 µM,–,–,–,–,–,–,selectivity for COX-2 over COX-1 ([13]; from IC50 values against COX-2 and COX-1): 2 fold
